≈ marks a conversion by molar mass, not a printed value. Calls of active or inactive are those of the source. No cut-off for these calls is given here.
Legend:
Enterococcus faecalis = assay: Antibacterial activity against Enterococcus faecalis ATCC 19433 after 20 hrs by CLSI based-broth microdilution method; type: functional; details: ATCC 19433, 20 h
Staphylococcus aureus [1] = assay: Antibacterial activity against Staphylococcus aureus ATCC 25923 after 20 hrs by CLSI based-broth microdilution method; type: functional; details: ATCC 25923, 20 h
Staphylococcus aureus [2] = assay: Antibacterial activity against Staphylococcus aureus ATCC 29213 after 20 hrs by CLSI based-broth microdilution method; type: functional; details: ATCC 29213, 20 h
[3] = test system: Staphylococcus epidermidis; assay: Antibacterial activity against Staphylococcus epidermidis ATCC 12228 after 20 hrs by CLSI based-broth microdilution method; type: functional; details: ATCC 12228, 20 h
[4] = test system: Staphylococcus saprophyticus; assay: Antibacterial activity against Staphylococcus saprophyticus ATCC 15305 after 20 hrs by CLSI based-broth microdilution method; type: functional; details: subsp. saprophyticus ATCC 15305, 20 h
Streptococcus pyogenes = assay: Antibacterial activity against Streptococcus pyogenes ATCC 19615 after 20 hrs by CLSI based-broth microdilution method; type: functional; details: ATCC 19615, 20 h
Streptococcus agalactiae [5] = assay: Antibacterial activity against Streptococcus agalactiae ATCC 12386 after 20 hrs by CLSI based-broth microdilution method; type: functional; details: ATCC 12386, 20 h
Staphylococcus aureus [6] = assay: Bacteriostatic activity against Staphylococcus aureus ATCC 25923 at 16 times MIC measured over 6 hrs by time kill assay; type: functional, organism-based
Streptococcus agalactiae [7] = assay: Bacteriostatic activity against Streptococcus agalactiae ATCC 12386 at 16 times MIC measured over 6 hrs by time kill assay; type: functional, organism-based
Staphylococcus aureus [8] = assay: Bactericidal activity against Staphylococcus aureus ATCC 25923 assessed as decrease in CFU count at 16 times MIC measured over 6 hrs by time kill assay; type: functional, organism-based
Streptococcus agalactiae [9] = assay: Bactericidal activity against Streptococcus agalactiae ATCC 12386 assessed as decrease in CFU count at 16 times MIC measured over 6 hrs by time kill assay; type: functional, organism-based
Streptococcus pneumoniae [10] = assay: Bacteriostatic activity against Streptococcus pneumoniae ATCC 49619 at 1 times MIC measured over 6 hrs by time kill assay; type: functional, organism-based
Streptococcus pneumoniae [11] = assay: Bactericidal activity against Streptococcus pneumoniae ATCC 49619 at 4 to 16 times MIC measured over 6 hrs by time kill assay; type: functional, organism-based
Streptococcus pneumoniae [12] = assay: Bacteriostatic activity against Streptococcus pneumoniae ATCC 49619 assessed as decrease in bacterial growth at 4 to 16 times MIC measured over 6 hrs by time kill assay relative to control; type: functional
Streptococcus pneumoniae [13] = assay: Antibacterial activity against Streptococcus pneumoniae ATCC 49619 assessed as reduction in bacterial ATP production at 0.25 to 16 times MIC measured up to 6 hrs by BacTiter-Glo assay; type: functional, organism-based
Outline: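 Log-phase S. pneumoniae, about 1.5 × 10^6 CFU/mL in BHI containing compound at several concentrations, untreated control included; grown at 37 °C, 200 rpm, 5% CO2; samples taken at 0, 2, 4 and 6 h; ATP measured by BacTiter-Glo luminescence; triplicate.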

Streptococcus pneumoniae [14] = assay: Antibacterial activity against Streptococcus pneumoniae ATCC 49619 assessed as reduction in pneumolysin release at 0.25 to 0.5 times MIC incubated for 16 to 20 hrs by Western blot analysis; type: functional, organism-based
Outline: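 Overnight static culture in brain–heart infusion broth, with or without serially diluted compound; rifampicin and ceftriaxone controls at twofold dilutions from 2 to 0.002 μg/mL; untreated control. […] Western blot probed with rabbit polyclonal anti-pneumolysin (1:1000) and HRP anti-rabbit secondary, ECL chemiluminescence; band intensity normalized to untreated control.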

HepG2 = assay: Cytotoxicity against human HepG2 cells after 48 to 72 hrs by MTT assay; type: cell-based
A549 = assay: Cytotoxicity against human A549 cells after 48 to 72 hrs by MTT assay; type: cell-based
[15] = Therapeutic index, ratio of CC50 for human HepG2 cells to MIC for Streptococcus pneumoniae ATCC 49619; type: toxicity; details: read-out: TI
[16] = Therapeutic index, ratio of CC50 for human A549 cells to MIC for Streptococcus pneumoniae ATCC 49619; type: toxicity; details: read-out: TI
[17] = Inhibition of Escherichia coli RNAP/sigma-70 protein-protein interaction assessed as reduction in RNA synthesis preincubated for 10 mins followed by sigma-70/DNA template/AGU/ApU/alpha [32P]GTP addition and measured after 10 mins by phosphorimaging analysis
Bacillus subtilis [18] = assay: Inhibition of RNAP subunit beta' interaction with sigma factor A assessed as RNAP delocalization from nucleoid at 0.5 times MIC incubated for 15 mins by confocal microscopy
Bacillus subtilis [19] = assay: Inhibition of RNAP subunit beta' interaction with sigma factor A assessed as diffusion of RNAP into cytosolic region at 1 to 2 times MIC incubated for 15 mins by confocal microscopy
Staphylococcus aureus [20] = assay: Effect on total DNA level in Staphylococcus aureus ATCC 29213 at 1/4 to 1/8 times MIC by fluorimetric method; type: functional, organism-based
Staphylococcus aureus [21] = assay: Effect on total RNA level in Staphylococcus aureus ATCC 29213 at 1/4 to 1/8 times MIC by fluorimetric method; type: functional
Staphylococcus aureus [22] = assay: Effect on total protein level in Staphylococcus aureus ATCC 29213 at 1/4 to 1/8 times MIC; type: functional, organism-based
Klebsiella pneumoniae = assay: Antibacterial activity against Klebsiella pneumoniae ATCC 700603 after 20 hrs by CLSI based-broth microdilution method; type: functional; details: ATCC 700603, 20 h
Acinetobacter baumannii = assay: Antibacterial activity against Acinetobacter baumannii ATCC 19606 after 20 hrs by CLSI based-broth microdilution method; type: functional; details: ATCC 19606 = CIP 70.34 = JCM 6841, 20 h
Pseudomonas aeruginosa = assay: Antibacterial activity against Pseudomonas aeruginosa ATCC 27853 after 20 hrs by CLSI based-broth microdilution method; type: functional; details: ATCC 27853, 20 h
Enterobacter cloacae = assay: Antibacterial activity against Enterobacter cloacae ATCC 13047 after 20 hrs by CLSI based-broth microdilution method; type: functional; details: subsp. cloacae ATCC 13047, 20 h
Escherichia coli = assay: Antibacterial activity against Escherichia coli ATCC 25922 after 20 hrs by CLSI based-broth microdilution method; type: functional; details: ATCC 25922, 20 h

## O=C(O)c1ccc(Cl)cc1NCc1ccc(Sc2ccc(Cl)c(Cl)c2)c([N+](=O)[O-])c1
Enterococcus faecalis
  MIC: 4 µg/mL (≈ 8.27 µM)
Staphylococcus aureus [1]
  MIC: 4 µg/mL (≈ 8.27 µM)
Staphylococcus aureus [2]
  MIC: 4 µg/mL (≈ 8.27 µM)
[3]
  MIC: 2 µg/mL (≈ 4.13 µM)
[4]
  MIC: 2 µg/mL (≈ 4.13 µM)
Streptococcus pyogenes
  MIC: 1 µg/mL (≈ 2.07 µM)
Streptococcus agalactiae [5]
  MIC: 2 µg/mL (≈ 4.13 µM)
Staphylococcus aureus [6]
  Activity: Active
Streptococcus agalactiae [7]
  Activity: Active
Staphylococcus aureus [8]
  Activity: inactive
Streptococcus agalactiae [9]
  Activity: inactive
Streptococcus pneumoniae [10]
  Activity: Active
Streptococcus pneumoniae [11]
  Activity: inactive
Streptococcus pneumoniae [12]
  log(activity): 2
Streptococcus pneumoniae [13]
  Activity: Active
Streptococcus pneumoniae [14]
  Activity: Active
HepG2
  CC50: 74.4 µM
A549
  CC50: 75.7 µM
[15]
  selectivity ratio: 36
[16]
  selectivity ratio: 37
[17]
  IC50: 6.8 µM
Bacillus subtilis [18]
  inhibition: Active
Bacillus subtilis [19]
  inhibition: Active
Staphylococcus aureus [20]
  Activity: inactive
Staphylococcus aureus [21]
  Activity: Active
Staphylococcus aureus [22]
  Activity: Active
Klebsiella pneumoniae
  MIC: > 256 µg/mL
Acinetobacter baumannii
  MIC: > 256 µg/mL
Pseudomonas aeruginosa
  MIC: > 256 µg/mL
Enterobacter cloacae
  MIC: > 256 µg/mL
Escherichia coli
  MIC: > 256 µg/mL

— ChEMBL document CHEMBL4616723, “Discovery of Antibacterials That Inhibit Bacterial RNA Polymerase Interactions with Sigma Factors” (J Med Chem, 2020)
